Screening data deposited in PubChem BioAssay by several laboratories.
This is a sample that favours compounds with a hit; in the whole collection about 4.8% have one here.
PAFAH2 inh – PAFAH2 enzyme inhibitors, primary screen, biochemical, fluorescence polarization, human; Platelet-activating factor acetylhydrolase 2, cytoplasmic (Homo sapiens), Q99487; recombinant PAFAH2, FP-rhodamine activity probe; inhibition, % at 3.39 µM; 0.99% of 340,000 active; AID 492956, 2010;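 active = inhibition above the mean over all tested compounds plus 3 SD, cut at about 30% in these data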;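 also: inhibitors block probe labeling of enzyme so polarization drops; 0% = enzyme with DMSO and 100% = wells lacking PAFAH2 protein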
UCH37 DUB inh – inhibitors of human UCH37 deubiquitinase, primary screen, biochemical, Ub-AMC cleavage, fluorescence; Ubiquitin carboxyl-terminal hydrolase isozyme L5 (Homo sapiens), Q9Y5K5; purified proteasome/UCH37; inhibition, % (no concentration beside the values); 0.33% of 330,000 active; AID 588478, 2011;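 active = mean inhibition over replicate wells above about 20%, limit read from the data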;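 also: 0% = compound-free wells with enzyme and 100% = wells lacking proteasome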
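Material: Human UCH37 enzyme supplied as purified proteasome complex | Schedule: 30 min preincubation with enzyme, 25 min cleavage at room temperature | Detection: AMC fluorescence 355/460 nm | Measure: % inhibition of Ub-AMC cleavage fluorescence | Controls: Wells without proteasome as full block, compound-free enzyme plus substrate as uninhibited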
NR3A LBD binder – binders of NR3A ligand-binding domain, primary screen, biophysical, differential scanning fluorimetry, uHTS; Glutamate receptor ionotropic, NMDA 3A (GRIN3A) ligand-binding domain; NR3A LBD differential scanning fluorimetry, Tm shift; 0% = protein alone, 100% = glycine-bound protein; Tm shift relative to glycine control, % at 25 µM; 2.5% of 340,000 active;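 active = melting temperature shift of at least 10% of the positive control shift, at one fixed dose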
pPAFAH FP inh – pPAFAH enzyme inhibitors, primary screen, biochemical, fluorescence polarization, human. Platelet-activating factor acetylhydrolase (Homo sapiens), Q13093. recombinant pPAFAH, FP-rhodamine probe fluorescence polarization. inhibition, % at 3.39 µM. 1.5% of 330,000 active. AID 463082, 2010;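 active = inhibition above the mean inhibition across the screen plus 3 SD, cut at about 25% in these data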;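 also: inhibitors block binding of the rhodamine activity-based probe so polarization drops; 0% = enzyme with DMSO and 100% = wells lacking pPAFAH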
PAFAH1B2 inh – PAFAH1B2 enzyme inhibitors, primary screen, biochemical, fluorescence polarization, human. Platelet-activating factor acetylhydrolase IB subunit alpha2 (Homo sapiens), P68402. recombinant PAFAH1B2, FP-rhodamine activity probe. inhibition, % at 3.39 µM. 1.2% of 340,000 active. AID 492953, 2010;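 active = inhibition above the mean of all tested compounds plus 3 SD, cut at about 24% in these data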;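 also: 0% = enzyme with DMSO and 100% = wells lacking PAFAH1B2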
Target sequence (P68402 whole entry, looked up): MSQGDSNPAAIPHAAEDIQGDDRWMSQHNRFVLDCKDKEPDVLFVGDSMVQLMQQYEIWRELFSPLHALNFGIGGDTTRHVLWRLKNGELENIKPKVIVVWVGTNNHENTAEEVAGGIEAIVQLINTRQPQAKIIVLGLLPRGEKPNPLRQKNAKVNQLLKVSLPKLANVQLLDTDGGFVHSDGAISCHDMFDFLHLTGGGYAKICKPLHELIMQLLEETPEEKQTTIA
PAFAH1B3 FP inh – PAFAH1B3 enzyme inhibitors, primary screen, biochemical, fluorescence polarization, human | Platelet-activating factor acetylhydrolase IB subunit alpha1 (Homo sapiens), Q15102 | recombinant PAFAH1B3, FP-rhodamine probe | inhibition, % at 3.39 µM | 0.28% of 340,000 active;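 active = inhibition above the screen-wide average of all tested compounds plus 3 SD, cut at about 25% in these data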;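 also: 0% = enzyme with DMSO only and 100% = wells lacking PAFAH1B3 protein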
Target sequence (Q15102 whole entry, looked up): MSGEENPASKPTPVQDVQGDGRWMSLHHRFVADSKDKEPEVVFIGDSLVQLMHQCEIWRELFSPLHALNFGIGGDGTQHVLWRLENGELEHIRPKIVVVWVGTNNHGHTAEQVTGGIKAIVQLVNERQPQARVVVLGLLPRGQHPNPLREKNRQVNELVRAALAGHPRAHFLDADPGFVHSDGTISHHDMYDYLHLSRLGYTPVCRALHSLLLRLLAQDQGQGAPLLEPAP
Active calls of the source: *; · = no result given.

SMILES | PAFAH2 inh | UCH37 DUB inh | NR3A LBD binder | pPAFAH FP inh | PAFAH1B2 inh | PAFAH1B3 FP inh
CCc1cccc(NC(=O)CCNS(=O)(=O)c2cc(Br)cnc2N)c1 | -4.7 | 2.0 | 13.0* | 0.3 | 4.4 | 1.0
Cc1ccccc1-n1c(SCC(=O)N/N=C/c2c(C)nn(-c3ccccc3)c2C)nc2ccccc2c1=O | -27.7 | · | 20.5* | -9.0 | -6.0 | -11.3
CCC(C)(C)NC(=O)C(NS(=O)(=O)c1cccs1)c1ccccc1 (centres undefined) | 7.0 | 0.6 | 30.6* | -2.9 | 1.4 | 3.6
COc1cc(NC(=S)N2CCC(C(N)=O)CC2)cc(OC)c1 | -2.8 | 3.9 | 4.4 | 1.2 | -5.2 | 4.5
O=C(Nc1ccc(Cl)cc1)c1cc2c(cc1O)[nH]c1ccccc12 | 10.4 | -16.5 | 31.5* | 18.3 | 11.9 | 18.2
c1ccc2c(c1)[nH]c1c3ccccc3sc21 | 5.8 | 0.5 | 23.6* | 7.3 | 1.5 | 13.5
CC(=O)Nc1ccc2nc(NC(=O)COc3ccccc3)sc2c1 | -6.0 | 3.8 | 0.7 | 1.8 | 2.7 | 8.0
COc1ccccc1C=NNC(=O)c1nnn(-c2nonc2N)c1CN(C)c1ccccc1 | · | -2.1 | · | · | · | ·
Cc1ccc(C)c(NC(=O)CN(C)C(=O)c2ccc3[nH]c4c(c3c2)CC(C)CC4)c1 (centres undefined) | 2.6 | 1.2 | -4.7 | 7.8 | 40.4* | 5.2
Cc1nc2ccccc2cc1C(=O)NN=Cc1ccco1 | · | -3.8 | · | · | · | ·
CCOc1cc(/C=C2\C(=O)ON=C2c2ccccc2)cc(Br)c1O | 27.4 | 3.1 | · | -1.0 | 7.4 | 3.7
COc1cccc(-c2c(C(=O)NN=Cc3ccc(C)o3)nnn2-c2nonc2N)c1 | · | -22.0 | · | · | · | ·
CC(=O)Nc1ccc2nc(NC(=O)CCc3ccccc3)sc2c1 | 5.9 | 5.0 | 22.5* | -0.3 | 8.9 | 4.6
Cc1ccc(S(=O)(=O)CCC(=O)Oc2ccc(-c3nnco3)cc2)cc1 | -6.4 | 5.9 | -2.7 | 29.5* | 4.7 | 1.1
O=C(COC(=O)/C=C/c1ccc(Cl)cc1)NC(=O)NCc1ccccc1 | -17.5 | 4.6 | 5.7 | -7.2 | -7.5 | -7.4
NC(=S)Nc1ccc(Oc2ccc(NC(N)=S)cc2)cc1 | -0.5 | 1.7 | 14.4* | 1.9 | 3.5 | -2.0
Cc1ccc(C(=O)OCC(=O)NC(C)C2CC3CCC2C3)cc1N (centres undefined) | 83.8* | -3.0 | -0.2 | 30.4* | 7.4 | 7.3
CC1CCN(S(=O)(=O)c2ccc(N/N=C(/C#N)C(N)=O)cc2)CC1 | 8.4 | · | -2.8 | 3.1 | 39.6* | 2.7
COc1ccc(C(=O)N2CCN(Cc3cn[nH]c3-c3ccc(OC)cc3F)CC2)cc1 | -6.3 | 2.6 | 47.5* | -1.0 | -3.1 | 9.4
Cc1cccc(NC(=O)CSc2nnc(CNC(=O)c3ccco3)n2C)c1C | 8.3 | 3.6 | 0.8 | -0.9 | 0.8 | 3.0
NC(=O)c1cc(NC(=O)COC(=O)CCCN2C(=O)c3cccc4cccc(c34)C2=O)cc(C(N)=O)c1 | -1.4 | -14.8 | 2.0 | 1.6 | 3.4 | 0.6
O=C1CCCC(=NNC(=O)c2ccc(NS(=O)(=O)c3ccc(Br)cc3)cc2)C1 | · | 1.5 | · | · | · | ·
Cc1nc(NS(=O)(=O)c2ccccc2)sc1NC(=O)Nc1ccccc1 | 1.1 | -0.8 | -2.5 | 10.0 | 3.4 | -4.0
Cn1c(C=NO)nc2ccccc21 | · | -23.3 | · | · | · | ·
Cc1cc(C)cc(NC(=O)Cn2nnc(C(=O)NCc3ccc4c(c3)OCO4)c2N)c1 | -6.2 | 1.0 | -9.9 | -2.0 | 1.1 | 2.5
SMILES | PAFAH2 inh | UCH37 DUB inh | NR3A LBD binder | pPAFAH FP inh | PAFAH1B2 inh | PAFAH1B3 FP inh
NC(=O)NN=Cc1ccccc1OCC(=O)NCc1ccccc1 | · | 0.9 | · | · | · | ·
CCN(Cc1ccncc1)C(=O)c1cc(COc2c(F)cccc2F)on1 | 10.8 | 0.7 | 32.2* | -1.2 | 2.2 | 3.8
COc1ccc(N(CC(=O)Nc2cc(C)cc(C)c2)S(=O)(=O)c2ccccc2[N+](=O)[O-])c(OC)c1 | -5.9 | 1.4 | -8.4 | 1.8 | -1.1 | -4.6
O=C(Nc1ccc(NS(=O)(=O)c2ccccc2)cc1)c1ccccc1Cl | 5.7 | 3.5 | 35.0* | 24.7* | 6.4 | 2.6
N#CCCN1CCN(S(=O)(=O)c2ccc(S(=O)(=O)N3CCCCCC3)cc2)CC1 | -0.1 | -1.6 | 0.9 | -6.6 | 3.3 | 5.9
CN(Cc1c(C(=O)N/N=C/c2cccc(Cl)c2)nnn1-c1nonc1N)c1ccccc1 | -8.4 | · | 21.0* | 3.5 | -3.0 | -4.5
Cc1ccc(CSc2nnc(SCC(=O)NN=Cc3c(C)nn(-c4ccccc4)c3C)s2)cc1 | · | 3.0 | · | · | · | ·
Cc1cc2ncn(/N=C/c3ccc([N+](=O)[O-])o3)c2cc1C | 7.3 | · | 10.4* | 6.7 | 10.3 | -0.1
COc1cc2c(cc1NC(=O)Nc1cccc(C)c1)oc1ccccc12 | 2.5 | -75.6 | 39.1* | 4.2 | 0.9 | 4.0
O=[N+]([O-])c1ccc(COc2ccc(-c3[nH]ncc3-c3ccccc3)c(O)c2)cc1 | -6.1 | 4.0 | 24.9* | 10.9 | 5.3 | 3.8
CCCn1cc2c(c1-c1ccc(C)cc1)c(=O)n(C)c(=O)n2C | 3.3 | 1.6 | -2.6 | -1.7 | -1.4 | 9.5
Cc1ccc(-n2[nH]c(C)c(C=Nc3ccc(S(=O)(=O)Nc4nccs4)cc3)c2=O)cc1C | 15.7 | 6.9 | 14.6* | 18.0 | 2.4 | 1.3
O=CN1CCCN(Cc2nc(-c3cccc(Cl)c3)no2)CC1 | -4.5 | 30.2* | 0.3 | 2.2 | 2.6 | 2.1
C=CCc1cccc(OC)c1OCCOCCn1ccnc1 | 4.8 | 4.2 | 12.2* | -0.1 | 2.7 | -3.5
CCN1CCN(CC(=O)NN=Cc2ccc(F)cc2F)CC1 | · | -1.0 | · | · | · | ·
CC(=NNC(=O)c1cc(-c2cccc([N+](=O)[O-])c2)n[nH]1)c1cccc(O)c1 | · | -0.3 | · | · | · | ·
N/C(=N\OC(=O)CCc1ccccc1)c1ccc(Br)cc1 | -1.5 | 2.0 | -7.2 | 6.3 | 71.0* | 4.3
Cc1nc2c(Br)cc(Br)cc2cc1O | -10.5 | 1.8 | 24.1* | 1.6 | -0.2 | 7.2
Cc1ccc(C=NN(Cc2ccccc2)c2ccccc2)o1 | · | 4.0 | · | · | · | ·
O=C(c1ccccc1)N1CCN(S(=O)(=O)c2cccs2)CC1 | 5.6 | 1.2 | -1.2 | -2.5 | 2.6 | -7.0
CCC(CO)Oc1cc(NCc2ccc(Cl)cc2)c2ncn(C(C)C)c2c1 (centres undefined) | 6.2 | -0.2 | -4.7 | 7.8 | 28.3* | 7.4
CCCCSc1nnc(CSc2nc3nc(C)cc(C)n3n2)o1 | 5.8 | 0.6 | 12.2* | -7.4 | 1.4 | 1.5
Cc1cc(=O)[nH]c(NN=Cc2c(C)nn(-c3ccc(F)cc3)c2Cl)n1 | · | 2.8 | · | · | · | ·
Cc1ccc(S(=O)(=O)NCCc2cc3ccc(C)cc3[nH]c2=O)cc1 | -14.4 | -0.9 | -0.9 | 7.2 | 27.2* | -0.5
